Drawing on ChEMBL document CHEMBL1151475, “Thiopurine drugs azathioprine and 6-mercaptopurine inhibit Mycobacterium paratuberculosis growth in vitro” (2008), this text covers Activity for one compound.

Where only a bound is given, the exact number is not on record here.

Experiment [1] concerns Mycobacterium avium subsp. paratuberculosis. Briefly: Antituberculosis activity against Mycobacterium paratuberculosis JTC303 isolated from bovine assessed as minimum drug level required for inhibition by MGIT 960 susceptibility test. In kind it is functional. A digest of the protocol: (§1)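 10^5 to 10^6 CFU from single-cell suspensions inoculated in duplicate into MGIT ParaTB medium with supplement and egg yolk. Drugs were at final 0.5–64.0 μg/ml, with 128.0 μg/ml added for some strains. Tubes were incubated at 37°C in MGIT 960. Inhibition is the lowest concentration giving a time to detection longer than a drug-free 1:100 inoculum control. Killing is no positive signal through 56 days.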

The test system is the same in experiment [2]. Briefly: Antituberculosis activity against Mycobacterium paratuberculosis JTC303 isolated from bovine assessed as minimum drug level required for killing after 56 days by MGIT 960 susceptibility test. In kind it is functional. A digest of the protocol:
as §1

Experiment [3] shares this test system. Briefly: Antituberculosis activity against Mycobacterium paratuberculosis UCF-7 isolated from Crohn's disease patient assessed as minimum drug level required for killing after 56 days by MGIT 960 susceptibility test. In kind it is functional. A digest of the protocol:
as §1

Experiment [4] shares this test system. Kind of experiment: Antituberculosis activity against Mycobacterium paratuberculosis B213 isolated from bovine assessed as minimum drug level required for killing after 56 days by MGIT 960 susceptibility test. The class given is functional. A digest of the protocol: as §1
For experiment [5] the test system is unchanged. Briefly: Antituberculosis activity against Mycobacterium paratuberculosis B236 isolated from bovine assessed as minimum drug level required for inhibition by MGIT 960 susceptibility test. The class given is functional. A digest of the protocol:
as §1

Experiment [6] shares this test system. Kind of experiment: Antituberculosis activity against Mycobacterium paratuberculosis UCF-8 isolated from Crohn's disease patient assessed as minimum drug level required for killing after 56 days by MGIT 960 susceptibility test. In kind it is functional. A digest of the protocol:
as §1

Experiment [7] shares this test system. Kind of experiment: Antituberculosis activity against Mycobacterium paratuberculosis B244 isolated from bovine assessed as minimum drug level required for inhibition by MGIT 960 susceptibility test. In kind it is functional. A digest of the protocol:
as §1

Experiment [8] has as its system Mycobacterium avium. Kind of experiment: Antituberculosis activity against Mycobacterium avium ATCC 25291 isolated from chicken assessed as minimum drug level required for killing within 15 days by MGIT 960 susceptibility test. In kind it is functional.
The test system of experiment [9] is Mycobacterium avium. Kind of experiment: Antituberculosis activity against Mycobacterium avium 104 isolated from AIDS patient assessed as minimum drug level required for killing within 15 days by MGIT 960 susceptibility test. The class given is functional.
In experiment [10] the test system is Mycobacterium avium. Kind of experiment: Antituberculosis activity against Mycobacterium avium JTC48627 isolated from bison fecal sample assessed as minimum drug level required for inhibition by MGIT 960 susceptibility test. The class given is functional, Feces. A digest of the protocol: as §1
The subject of experiment [11] is Mycobacterium avium. Kind of experiment: Antituberculosis activity against Mycobacterium avium JTC981 isolated from bongo fecal sample assessed as minimum drug level required for killing within 15 days by MGIT 960 susceptibility test. The class given is functional, Feces.
Experiment [12] deals with Mycobacterium avium. Briefly: Antituberculosis activity against Mycobacterium avium EPA3 isolated from water assessed as minimum drug level required for killing within 15 days by MGIT 960 susceptibility test. In kind it is functional.
In experiment [13] the test system is Mycolicibacterium smegmatis. Kind of experiment: Antituberculosis activity against Mycobacterium smegmatis ATCC 14468 assessed as minimum drug level required for inhibition by MGIT 960 susceptibility test. The class given is functional. A digest of the protocol: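 MGIT ParaTB tubes were supplemented with egg yolk and inoculated in duplicate with 10^5 to 10^6 CFU from single-cell suspensions. Thiopurines were dissolved in 0.05 M NaOH in 10 mM PBS and tested at final 0.5 to 64.0 μg/ml, with 128.0 μg/ml added for some strains. Tubes ran at 37°C in the MGIT 960. The value is the lowest concentration giving a time-to-detection longer than a drug-free 1:100 inoculum control.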

In another experiment the test system is Escherichia coli. Kind of experiment: Antituberculosis activity against Escherichia coli ATCC 25922 clinical isolate assessed as minimum drug level required for killing after 56 days by MGIT 960 susceptibility test. The class given is functional.
Another experiment relates to Enterococcus faecalis. Briefly: Antituberculosis activity against Enterococcus faecalis ATCC 29212 isolated from human urine assessed as minimum drug level required for inhibition by MGIT 960 susceptibility test. In kind it is functional.

In the case of `Sc1ncnc2nc[nH]c12` [MERCAPTOPURINE ANHYDROUS], the Activity in experiment [1] was 1 µg/mL; in experiment [2], 32 µg/mL; in experiment [3] it was 8 µg/mL; in experiment [4] it was greater than 32 µg/mL; in experiment [5] it was 4 µg/mL; in experiment [6], 16 µg/mL. Besides, the Activity in [7] was 4 µg/mL; with Mycobacterium avium [8], greater than 64 µg/mL; in the experiment on Mycobacterium avium [9], greater than 64 µg/mL; in the experiment with Mycobacterium avium [10], 32 µg/mL; in the experiment on Mycobacterium avium [11], greater than 64 µg/mL; in the experiment on Mycobacterium avium [12], greater than 64 µg/mL. The Activity (in [13]; in the experiment on Escherichia coli; with Enterococcus faecalis) was greater than 128 µg/mL each time.
